Active and inactive are the calls of the source. The calls are words filed in the database; no cut-off is given here. Peptide text beside a SMILES is read from it.
Columns and labels:
Homo sapiens [1] = species on record: Homo sapiens; experiment: Platelet aggregation activity of the compound; IA means inactive; format: functional, organism-based
Method in brief: (§1)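 Human platelet-rich plasma from healthy donors who had taken no medication for the previous two weeks. Synthetic peptides were added directly and scored for their ability to induce platelet aggregation.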

[2] = target: T1, Proteinase-activated receptor 1 (Homo sapiens) (UniProt P25116); experiment: Thrombin receptor antagonistic activity was evaluated by the inhibition of platelet aggregation induced by the agonist SFLLRNP; format: functional; set-up: scale not given: the % may be the effect or the level left
T1 sequence (whole entry): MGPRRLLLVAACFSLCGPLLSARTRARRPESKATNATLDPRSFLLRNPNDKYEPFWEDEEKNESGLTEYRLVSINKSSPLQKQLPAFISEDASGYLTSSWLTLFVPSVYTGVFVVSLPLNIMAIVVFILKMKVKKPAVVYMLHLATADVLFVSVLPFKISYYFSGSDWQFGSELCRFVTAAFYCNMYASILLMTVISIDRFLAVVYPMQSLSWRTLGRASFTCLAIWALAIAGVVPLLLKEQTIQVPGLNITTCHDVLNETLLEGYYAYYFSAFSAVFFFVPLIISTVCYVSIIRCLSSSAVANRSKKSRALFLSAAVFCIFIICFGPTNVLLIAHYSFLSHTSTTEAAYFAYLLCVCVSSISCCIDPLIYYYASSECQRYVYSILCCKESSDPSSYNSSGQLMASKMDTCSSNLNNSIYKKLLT
Method in brief: (§2)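 Human platelet-rich plasma from drug-free healthy donors. Test peptide (e.g. 100 μM) was incubated in the plasma for 3 min, then SFLLRNP agonist was added to induce aggregation. Inhibition of aggregation was measured; IC50 came from dose-dependent inhibition.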

[3] = target: T1, Proteinase-activated receptor 1 (Homo sapiens); experiment: Thrombin receptor antagonistic activity was evaluated by the inhibition of platelet aggregation induced by the agonist SFLLRNP; IA means inactive; format: functional; method in brief: as §2
Homo sapiens [4] = species on record: Homo sapiens; experiment: Platelet aggregation activity of the compound; format: functional, organism-based; method in brief: as §1

SMILES	EC50 (Homo sapiens [1])	Activity [2] [%]	Activity [3]	EC50 (Homo sapiens [4]) [µM]
CC(C)C[C@H](NC(=O)[C@H](CC(C)C)NC(=O)[C@H](Cc1ccccc1)NC(=O)[C@@H](N)CO)C(=O)N[C@@H](CC(=O)O)C(=O)N[C@@H](CC(N)=O)C(=O)N1CCC[C@H]1C(=O)O (H-SFLLDNP-OH)	Not Active		inactive	
CC(C)C[C@H](NC(=O)[C@H](CC(C)C)NC(=O)[C@H](Cc1ccccc1)NC(=O)[C@@H](N)CO)C(=O)N[C@@H](CCCN=C(N)N)C(=O)N[C@@H](CC(N)=O)C(=O)N[C@@H](CC(=O)O)C(=O)O (H-SFLLRND-OH)			inactive	4.27
CC(C)C[C@H](NC(=O)[C@H](CC(C)C)NC(=O)[C@H](Cc1ccccc1)NC(=O)[C@@H](N)CO)C(=O)N[C@@H](CCCN=C(N)N)C(=O)N[C@@H](CC(=O)O)C(=O)N1CCC[C@H]1C(=O)O (H-SFLLRDP-OH)			inactive	4.36

Continued, values first:

EC50 (Homo sapiens [1])	Activity [2] [%]	Activity [3]	EC50 (Homo sapiens [4]) [µM]	SMILES
Not Active	19			CC(C)C[C@H](NC(=O)[C@H](CC(=O)O)NC(=O)[C@H](Cc1ccccc1)NC(=O)[C@@H](N)CO)C(=O)N[C@@H](CCCN=C(N)N)C(=O)N[C@@H](CC(N)=O)C(=O)N1CCC[C@H]1C(=O)O (H-SFDLRNP-OH)
Not Active		inactive		CC(C)C[C@H](NC(=O)[C@H](CC(C)C)NC(=O)[C@H](CC(=O)O)NC(=O)[C@@H](N)CO)C(=O)N[C@@H](CCCN=C(N)N)C(=O)N[C@@H](CC(N)=O)C(=O)N1CCC[C@H]1C(=O)O (H-SDLLRNP-OH)
Not Active		inactive		CC(C)C[C@H](NC(=O)[C@H](Cc1ccccc1)NC(=O)[C@@H](N)CO)C(=O)N[C@@H](CC(=O)O)C(=O)N[C@@H](CCCN=C(N)N)C(=O)N[C@@H](CC(N)=O)C(=O)N1CCC[C@H]1C(=O)O (H-SFLDRNP-OH)
		inactive	4.27	CC(C)C[C@H](NC(=O)[C@H](CC(C)C)NC(=O)[C@H](Cc1ccccc1)NC(=O)[C@@H](N)CO)C(=O)N[C@@H](CCCN=C(N)N)C(=O)N[C@@H](CC(N)=O)C(=O)N1CCC[C@H]1C(=O)O (H-SFLLRNP-OH)
Not Active		inactive		CC(C)C[C@H](NC(=O)[C@H](CC(C)C)NC(=O)[C@H](Cc1ccccc1)NC(=O)[C@@H](N)CC(=O)O)C(=O)N[C@@H](CCCN=C(N)N)C(=O)N[C@@H](CC(N)=O)C(=O)N1CCC[C@H]1C(=O)O (H-DFLLRNP-OH)
